Published values collected from several papers.
Each line is one published result; the experiments were not run side by side.
Organism: Mycobacterium tuberculosis
Read-out: microbial growth

SMILES | assay | test system | setting | MIC
CO[C@H]1/C=C/O[C@@]2(C)Oc3c(C)c(O)c4c(O)c(c(/C=N/N5CCN(C)CC5)c(O)c4c3C2=O)NC(=O)/C(C)=C\C=C\[C@H](C)[C@H](O)[C@@H](C)[C@@H](O)[C@@H](C)[C@H](OC(C)=O)[C@@H]1C | resazurin | ATCC35801 ERDMAN | 7 days | 0.05 µg/mL
O=C(O)c1cc(O)c2c(c1)C(=O)c1cccc(O)c1C2=O | resazurin | H37RV | – | > 320 µM
CC[C@@H](CO)NCCN[C@@H](CC)CO | – | H37RV | 14 days | 0.78 µg/mL
O=C1c2cccc(O)c2C(=O)c2c(O)cc(CO)cc21 | resazurin | H37RV | – | > 320 µM
CCN1CCc2c(sc(N)c2C(=O)NC23CC4CC(CC(C4)C2)C3)C1 | resazurin | H37RV | – | > 200 µM
COc1cccc2c1C(=O)c1c(O)c3c(c(O)c1C2=O)C[C@@](O)(C(=O)CO)C[C@@H]3O[C@H]1C[C@H](N)[C@H](O)[C@H](C)O1 | resazurin | H37RV | – | 5 µM
CCOC(=O)c1c(NC(=O)c2cc(C(F)(F)F)cc(C(F)(F)F)c2)sc2c1CCN(C(=O)OC(C)(C)C)C2 | resazurin | H37RV | – | < 100 µM
CC[C@@H](CO)NCCN[C@@H](CC)CO | – | H37RV | 7 days | 0.8 µg/mL
CCOC(=O)c1c(NC(=O)c2cc(C(F)(F)F)cc(C(F)(F)F)c2)sc2c1CCN(CC)C2 | resazurin | H37RV | – | > 200 µM
CO[C@H]1/C=C/O[C@@]2(C)Oc3c(C)c(O)c4c(O)c(c(/C=N/N5CCN(C)CC5)c(O)c4c3C2=O)NC(=O)/C(C)=C\C=C\[C@H](C)[C@H](O)[C@@H](C)[C@@H](O)[C@@H](C)[C@H](OC(C)=O)[C@@H]1C | – | H37RV | 14 days | 0.17 µg/mL
